From ChEMBL document CHEMBL3352680, “Triterpene lactones from cultures of Ganoderma sp. KM01” (J Nat Prod, 2014) come the findings set out here.

Activity calls are given as the source filed them. The calls are words filed in the database; no cut-off is given here.

One assay has as its system MCF7. As to the kind of experiment: Cytotoxicity against human MCF7 cells up to 10 uM by colorimetric method. It counts as functional, cell-based.
The test system of the next assay is NCI-H187 (human). As to the kind of experiment: Cytotoxicity against human NCI-H187 cells up to 10 uM by colorimetric method.
The test system of another assay is Plasmodium falciparum. As to the kind of experiment: Antimalarial activity against multidrug-resistant Plasmodium falciparum K1 assessed as reduction in parasite growth by [3H]-hypoxanthine uptake assay. It counts as functional, organism-based. A digest of the protocol: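 P. falciparum K1 (multidrug-resistant) maintained in continuous in vitro culture. Microculture radioisotope technique: growth measured as [3H]-hypoxanthine uptake. IC50 is the concentration giving 50% reduction in parasite growth. Dihydroartemisinin was the positive control.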

The next assay has as its system KB. As to the kind of experiment: Cytotoxicity against human KB cells up to 10 uM by colorimetric method. It counts as functional, cell-based.

For orientation: IC50 means the point on the concentration scale where inhibition reaches its midpoint. As for `CC1=CC[C@]2(OC[C@]34CCC5=C(CC[C@@H]6C(=C5)C=CC(=O)OC6(C)C)[C@]3(C)CC[C@@H]4[C@@H]2C)OC1=O`, the outcome with MCF7, with NCI-H187 (human) and in the assay with KB was inactive. Moreover, the 50% inhibitory concentration (IC50) in the assay with Plasmodium falciparum was determined as 10 µM.
For `CC(=O)O[C@@H]1C[C@H]([C@H](C)[C@H]2CC=C(C)C(=O)O2)[C@@]2(C)CCC3=C(CC[C@@H]4C(=C3)C=CC(=O)OC4(C)C)[C@]12C` [COLOSSOLACTONE E], the result in the assay with MCF7, in the assay with NCI-H187 (human) and with KB was inactive. For the same molecule, the IC50 in the assay with Plasmodium falciparum was 10 µM.
Take `C[C@H]1[C@@H](O)O[C@@H]2O[C@@]3(C)CC[C@H]4[C@H](C)CC[C@@H]1[C@@]24OO3` [ARTENIMOL]: in the assay with Plasmodium falciparum, the IC50 was determined as 0.004 µM.
As for `CC1=CC[C@@H]([C@@H](C)[C@H]2CC[C@@]3(C)C4=C(C=C5C=CC(=O)OC(C)(C)[C@@H]5CC4)CC[C@]23C)OC1=O`, the outcome in the assay with MCF7, in the assay with NCI-H187 (human) and in the assay with KB was inactive. Besides, the 50% inhibitory concentration (IC50) with Plasmodium falciparum was determined as 6 µM.
